According to ChEMBL document CHEMBL1148169, “Bioactive and other sesquiterpenoids from Porella cordeana” (1993):

How the values were obtained:
[1] = system: Saccharomyces cerevisiae; test: DNA damaging activity against RS322YK rad52 DNA repair gene deficient Saccharomyces cerevisiae mutant assessed as drug level required to produce 12 mm zone of inhibition after 48 hrs; type: functional
How it was run: (§1)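 Agar well-diffusion test on Saccharomyces cerevisiae strains differing in DNA-repair genes. Sample is placed in a 100 μl well and the plate is incubated 48 h at 37°. The value is the concentration in μg/ml that gives a 12 mm diameter inhibition zone around the well.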

[2] = system: Saccharomyces cerevisiae; test: DNA damaging activity against RS167N rad6 DNA repair gene deficient Saccharomyces cerevisiae mutant assessed as drug level required to produce 12 mm zone of inhibition after 48 hrs; type: functional; how it was run: as §1
[3] = system: Saccharomyces cerevisiae; test: DNA damaging activity against DNA repair gene deficient Saccharomyces cerevisiae mutant assessed as drug level required to produce 12 mm zone of inhibition after 48 hrs

Row | Compound | IC12 [1] [µg/mL] | IC12 [2] [µg/mL] | IC12 [3] [µg/mL]
1 | CC1(C)CCC[C@@]2(C)C1=CC(=O)C1=C2C(=O)OC1 | > 1000 | > 1000 | > 1000
2 | C[C@@H]1[C@@H]2C[C@@]3(C)C(=O)c4ccoc4C[C@@]13C(=O)O2 [NORPINGUISANOLIDE] | > 1000 | > 1000 | > 1000
3 | CC1(C)CCC[C@]2(C)[C@H]3C(=O)OCC3=CC[C@@H]12 [DRIMENIN] | 200 | > 1000 | > 1000
4 | C[C@@H]1CCCC2=CC(=O)[C@@H]3[C@@H](C3(C)C)[C@]21C [ARISTOLONE] | 390 | > 1000 | > 1000
5 | CC1(C)CCC[C@]2(C)C3=C(COC3=O)C(=O)C[C@@H]12 | > 1000 | > 1000 | > 1000
